Screens: PubChem BioAssay, Broad Institute
IDH1 mut inh = blocks human IDH1 R132H reductase activity; O75874; diaphorase/resazurin fluorescence, 60 min; inhibition, % at 10 µM; actives 0.18% (n = 70,000); in the data active means inhibition above about 34%; inconclusive means no clear call, values can overlap the other calls; inactive means below about 11%
Target sequence (O75874 whole entry R132H): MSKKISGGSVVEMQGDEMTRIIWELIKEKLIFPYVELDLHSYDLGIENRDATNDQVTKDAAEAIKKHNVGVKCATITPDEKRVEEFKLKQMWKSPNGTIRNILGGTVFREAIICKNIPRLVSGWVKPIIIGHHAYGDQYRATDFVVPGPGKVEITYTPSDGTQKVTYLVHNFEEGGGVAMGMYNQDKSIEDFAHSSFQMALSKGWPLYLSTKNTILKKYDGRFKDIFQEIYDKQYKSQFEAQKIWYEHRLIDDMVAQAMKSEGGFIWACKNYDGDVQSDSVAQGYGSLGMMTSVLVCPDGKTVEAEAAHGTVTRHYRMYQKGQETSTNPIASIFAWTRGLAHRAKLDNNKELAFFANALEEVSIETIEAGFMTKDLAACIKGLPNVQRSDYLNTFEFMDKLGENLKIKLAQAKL
T cruzi growth-1 = inhibitors of T. cruzi proliferation; AID 624255; T. cruzi beta-gal in NIH3T3, GalScreen luminescence, 90 h; inhibition, % at 8.34 µM; actives 5.9% (n = 77,000);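 active means mean inhibition above about 93%, with at least 55% of replicates each passing it, limit read from the data, passing the limit was not always enough; inconclusive means only one of those two conditions holds; inactive means neither condition holds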
GASC1 inh = inhibitors of human demethylase GASC-1 KDM4C. Q9H3R0. GST-KDM4C 2-372, H3K9me3 peptide, LANCE TR-FRET. inhibition, % at 12.5 µM. actives 0.15% (n = 96,000);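 active means mean replicate inhibition above about 25%, with at least 55% of replicates also reaching it, limit read from the data, passing the limit was not always enough; inconclusive means only one of those two conditions met; inactive means neither condition met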
Target sequence (Q9H3R0 2-372 limits assumed): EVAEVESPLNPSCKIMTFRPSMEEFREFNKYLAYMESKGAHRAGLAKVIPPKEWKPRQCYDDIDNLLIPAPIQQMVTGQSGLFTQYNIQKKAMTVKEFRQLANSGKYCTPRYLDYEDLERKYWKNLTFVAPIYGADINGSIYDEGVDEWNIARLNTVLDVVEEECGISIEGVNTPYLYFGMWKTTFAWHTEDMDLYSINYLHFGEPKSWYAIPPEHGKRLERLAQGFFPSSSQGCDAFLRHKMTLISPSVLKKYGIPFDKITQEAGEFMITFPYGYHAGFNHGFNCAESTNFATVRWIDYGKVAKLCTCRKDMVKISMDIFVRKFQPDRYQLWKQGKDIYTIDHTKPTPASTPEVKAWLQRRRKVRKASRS
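Test system: N-terminal GST-fused human GASC-1 (KDM4C) fragment, residues 2-372; quantity: GASC-1 enzyme at 10 nM final in reaction; dosing: single dose; schedule: 30 min demethylation and 1 h detection at room temperature; signal: LANCE TR-FRET, excitation 340 nm, emissions 618 and 671 nm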
Pf Dd2 inh = P. falciparum Dd2 growth inhibition. SYBR Green, 72 h; hits give low values. activity change, % at 10 µM. actives 2.3% (n = 94,000); in the data active means activity change below about -80%; inconclusive means no clear call, values can overlap the other calls
T cruzi growth-2 = blocks T. cruzi growth in NIH3T3 host cells. shares compounds with T cruzi growth-1. inhibition, % at 8.35 µM. T. cruzi beta-gal in NIH3T3, GalScreen luminescence, 90 h. actives 72% (n = 5,600);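 active means mean replicate inhibition above about 95% and at least 55% of replicates individually reaching it, limit read from the data; inconclusive means only one of the two criteria is met; inactive means neither criterion is met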
T cruzi growth-3 = blocks T. cruzi growth in NIH3T3 host cells | shares compounds with T cruzi growth-1 | T. cruzi beta-gal in NIH3T3, GalScreen luminescence, 90 h | inhibition, % at 2.09 µM | actives 21% (n = 5,600) | AID 651740;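 active means mean inhibition above about 95%, with at least 55% of replicates also reaching it, limit read from the data; inconclusive means meets just one of the two conditions; inactive means meets neither condition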
3T3 cytotox = cytotoxicity in mouse NIH/3T3 fibroblasts; shares compounds with T cruzi growth-1; NIH/3T3 viability, CellTiter-Glo ATP luminescence, 90 h; cytotoxicity (signal decrease), % at 8.35 µM; actives 14% (n = 5,600);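 active means mean signal decrease across replicates above about 35% based on untreated-well scatter, with enough replicates individually passing, limit read from the data; inconclusive means no rule stated though some were filed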
NIH3T3 tox 2 = kills mouse NIH/3T3 fibroblasts; shares compounds with T cruzi growth-1; NIH/3T3 viability, CellTiter-Glo ATP luminescence, 90 h; inhibition, % at 24.9 µM; actives 56% (n = 5,600); AID 651744;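 active means mean loss of cell viability signal at or above a set limit, and enough replicates individually reaching it; inconclusive means meets only the mean limit or only the replicate share; inactive means meets neither condition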
Of the large screens only hits and unclear results are named; the others gave an inactive call (follow-up assays come after a bar, where shown). Compounds with a hit are over-represented: about 5.9% of the library has one in this group of screens.

C[C@H]1CCCCO[C@@H](CN(C)Cc2ccc(C(F)(F)F)cc2)[C@@H](C)CN([C@@H](C)CO)C(=O)c2cc(NS(=O)(=O)c3cccs3)ccc2O1	T cruzi growth-1 112 | T cruzi growth-2 inactive | T cruzi growth-3 inactive | 3T3 cytotox inactive | NIH3T3 tox 2 105
CC(C)CC#Cc1ccc2c(c1)O[C@@H](CN(C)C(=O)Nc1ccccc1F)[C@H](C)CN([C@H](C)CO)S2(=O)=O	T cruzi growth-1 115.4 | T cruzi growth-2 109.4 | T cruzi growth-3 inactive | 3T3 cytotox inactive | NIH3T3 tox 2 78.1
CCn1c(SCc2nc3ccccc3c(=O)[nH]2)nnc1-c1ccccc1C	none (no result: T cruzi growth-1, GASC1 inh, Pf Dd2 inh)
C/C=C/c1ccc([C@H]2[C@@H](CO)N(c3nc(C)c(C)s3)[C@@H]2CNCC(C)C)cc1	Pf Dd2 inh -96.0 (no result: IDH1 mut inh, T cruzi growth-1)
C[C@H]1CN([C@@H](C)CO)C(=O)c2cc(C#Cc3ccccc3)cnc2O[C@@H]1CN(C)CC1CCOCC1	none
Cc1ccc(N(C(C)C(=O)Nc2cc(Cl)cc(Cl)c2)S(C)(=O)=O)cc1 (stereo not given)	none (no result: T cruzi growth-1, GASC1 inh, Pf Dd2 inh)
O=C(c1ccccn1)N1CC[C@@H]2[C@@H](CO)Nc3ccc(-c4ccc(F)cc4)cc3[C@@H]21	T cruzi growth-1 111.6 (no result: IDH1 mut inh) | T cruzi growth-2 105.3 | T cruzi growth-3 inactive | 3T3 cytotox inactive | NIH3T3 tox 2 inactive
CCNC(=O)[C@@H]1[C@@H](CO)[C@@H]2Cn3c(ccc(-c4ccccc4OC)c3=O)[C@@H]2N1S(C)(=O)=O	T cruzi growth-1 111 (no result: IDH1 mut inh) | T cruzi growth-2 inactive | T cruzi growth-3 inactive | 3T3 cytotox inactive | NIH3T3 tox 2 inactive
COc1ccc2c(c1)C(O)(CC(=O)c1ccc3ccccc3c1)C(=O)N2 (stereo not given)	none (no result: T cruzi growth-1, GASC1 inh, Pf Dd2 inh)
COc1ccc(S(=O)(=O)Nc2cccc3c2O[C@@H](CN(C)Cc2ccc(C(=O)Nc4ccccc4N)cc2)[C@@H](C)CN([C@@H](C)CO)C3=O)cc1	T cruzi growth-1 inconclusive (no result: IDH1 mut inh) | T cruzi growth-2 inactive | T cruzi growth-3 inactive | 3T3 cytotox inactive | NIH3T3 tox 2 37.1
C[C@@H]1CN([C@@H](C)CO)S(=O)(=O)c2ccc(/C=C/c3ccccc3)cc2O[C@@H]1CN(C)Cc1cccnc1	T cruzi growth-1 88.3 | T cruzi growth-2 inactive | T cruzi growth-3 inactive | 3T3 cytotox 69.6 | NIH3T3 tox 2 94.5
N#Cc1cccc(-c2ccc3c(c2)[C@H]2[C@H](CCN2C(=O)c2ccncc2)[C@H](CO)N3)c1	T cruzi growth-1 117.9, Pf Dd2 inh -80.2 (no result: IDH1 mut inh) | T cruzi growth-2 inactive | T cruzi growth-3 inactive | 3T3 cytotox inactive | NIH3T3 tox 2 inactive
O=C(C1CCCC1)N1CC[C@@H]2[C@H](CO)Nc3ccc(-c4cccc(F)c4)cc3[C@@H]21	none (no result: IDH1 mut inh, T cruzi growth-1)
C[C@H]1CN([C@@H](C)CO)C(=O)c2cccc(NC(=O)c3cnccn3)c2O[C@@H]1CN(C)Cc1ccc(C(=O)Nc2ccccc2N)cc1	T cruzi growth-1 101.8, Pf Dd2 inh -93.7 (no result: IDH1 mut inh) | T cruzi growth-2 110.8 | T cruzi growth-3 inactive | 3T3 cytotox inactive | NIH3T3 tox 2 inconclusive
C[C@@H]1CN([C@@H](C)CO)S(=O)(=O)c2ccc(/C=C/c3ccccc3)cc2O[C@H]1CN(C)C(=O)c1ccncc1	T cruzi growth-1 101.2 | T cruzi growth-2 103.1 | T cruzi growth-3 inactive | 3T3 cytotox 38.4 | NIH3T3 tox 2 69.7
COc1ccccc1CNC(=O)C[C@@H]1CC[C@@H]2[C@H](COC[C@H](O)CN2Cc2ccc3c(c2)OCO3)O1	T cruzi growth-1 150.3 (no result: IDH1 mut inh) | T cruzi growth-2 inactive | T cruzi growth-3 inactive | 3T3 cytotox inactive | NIH3T3 tox 2 inactive
OC[C@@H]1[C@@H](c2ccc(C#Cc3ccccc3F)cc2)[C@H]2CN(CC3CCOCC3)CCCCN12	none (no result: IDH1 mut inh)
C[C@H](CO)N1C[C@H](C)[C@@H](CN(C)S(=O)(=O)c2cn(C)cn2)OCc2ccccc2-c2c(n(C)c3ccccc23)C1=O	T cruzi growth-1 107 (no result: IDH1 mut inh) | T cruzi growth-2 97 | T cruzi growth-3 inactive | 3T3 cytotox inactive | NIH3T3 tox 2 99
Cc1cc(Br)ccc1NC(=O)CN(C)S(=O)(=O)c1ccc(Cl)cc1	none (no result: T cruzi growth-1, GASC1 inh, Pf Dd2 inh)
O=C(Nc1ccccc1)N1CCCCN2[C@H](CO)[C@@H](c3ccc(-c4ccccc4F)cc3)[C@@H]2C1	none (no result: IDH1 mut inh)
COC(=O)[C@H]1[C@H](CO)[C@H]2Cn3c(ccc(-c4ccccc4OC)c3=O)[C@H]2N1CC1CCOCC1	none (no result: IDH1 mut inh)
Cc1cccc(NC(=O)CSc2nc3sc(C)c(C)c3c(=O)n2C)c1C	none (no result: T cruzi growth-1, GASC1 inh, Pf Dd2 inh)
O=C(Nc1cccc(F)c1)N1CCCCN2[C@H](C1)[C@H](c1ccc(-c3ccccc3F)cc1)[C@@H]2CO	T cruzi growth-1 110.4 (no result: IDH1 mut inh) | T cruzi growth-2 112.1 | T cruzi growth-3 inactive | 3T3 cytotox inactive | NIH3T3 tox 2 33.0
O=C(c1ccccc1F)N1CC[C@@H]2[C@H](CO)Nc3ccc(C#Cc4ccc(F)cc4)cc3[C@@H]21	none (no result: IDH1 mut inh)
COc1ccc(S(=O)(=O)Nc2ccc3c(c2)C(=O)N([C@@H](C)CO)C[C@@H](C)[C@@H](CN(C)S(=O)(=O)c2ccc(Cl)cc2)OCCCC[C@@H](C)O3)cc1	none
CCC(=O)N(C)C[C@@H]1Oc2cc(C#CCC3CCCC3)ccc2S(=O)(=O)N([C@@H](C)CO)C[C@H]1C	T cruzi growth-1 129 | T cruzi growth-2 109 | T cruzi growth-3 inactive | 3T3 cytotox inactive | NIH3T3 tox 2 104
CC(=O)N1[C@@H]2Cn3c(ccc(/C=C/c4ccccc4)c3=O)[C@H]1[C@@H](C(=O)N(C)C)[C@@H]2CO	T cruzi growth-1 active (no result: IDH1 mut inh, Pf Dd2 inh) | T cruzi growth-2 inactive | T cruzi growth-3 inactive | 3T3 cytotox inactive | NIH3T3 tox 2 inactive
Cc1ccc(S(=O)(=O)N(C)C[C@H]2OCCCC[C@H](C)Oc3ccc(NC(=O)NC4CCCCC4)cc3C(=O)N([C@H](C)CO)C[C@@H]2C)cc1	T cruzi growth-1 112.0 | T cruzi growth-2 108.8 | T cruzi growth-3 inactive | 3T3 cytotox inactive | NIH3T3 tox 2 inactive
COc1ccc(S(=O)(=O)Nc2cccc3c2O[C@@H](CN(C)Cc2ccc(C(=O)O)cc2)[C@@H](C)CN([C@H](C)CO)C3=O)cc1	T cruzi growth-1 100.7 | T cruzi growth-2 inactive | T cruzi growth-3 inactive | 3T3 cytotox inactive | NIH3T3 tox 2 inactive
O=C(CSc1nc2ccccc2[nH]1)Nc1cccc(Cl)c1Cl	none (no result: T cruzi growth-1, GASC1 inh, Pf Dd2 inh)
